Laboratory results taken from ChEMBL document CHEMBL3632562, “Diethylstilbestrol-scaffold-based pregnane X receptor modulators” (Eur J Med Chem, 2015).
Active and inactive are the calls of the source. No cut-off for these calls is given here.

How the values were obtained:
[1] = tested on: HepG2; assay: Toxicity in human HepG2 cells expressing human full-length PXR assessed as reduction in cell viability at 50 uM; assay type: cell-based; conditions: hepg2, 50 µM
[2] = Solubility of the compound; assay type: physicochemical
[3] = molecular target: T1, Nuclear receptor subfamily 1 group I member 2 (Homo sapiens, UniProt O75469); assay: Antagonist activity at full length human PXR transfected in human HepG2 cells assessed as reduction in rifaximin-induced receptor transactivation at 50 uM after 18 hrs by luciferase reporter assay; assay type: cell-based; conditions: hepg2, 18 h
T1 sequence (O75469 whole entry): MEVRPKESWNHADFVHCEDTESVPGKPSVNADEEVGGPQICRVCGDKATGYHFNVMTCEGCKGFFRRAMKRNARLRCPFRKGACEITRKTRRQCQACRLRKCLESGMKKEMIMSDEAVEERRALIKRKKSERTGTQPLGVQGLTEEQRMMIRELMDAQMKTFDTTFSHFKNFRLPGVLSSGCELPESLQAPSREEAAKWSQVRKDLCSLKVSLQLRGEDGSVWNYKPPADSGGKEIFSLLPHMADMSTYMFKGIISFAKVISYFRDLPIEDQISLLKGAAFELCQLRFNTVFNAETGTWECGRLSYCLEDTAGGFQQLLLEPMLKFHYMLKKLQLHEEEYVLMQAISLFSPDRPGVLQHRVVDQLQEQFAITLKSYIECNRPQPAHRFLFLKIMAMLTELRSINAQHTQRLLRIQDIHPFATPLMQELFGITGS
How it was run: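 HepG2 (5 × 10⁴ cells/well, MEM/10% FBS) transiently transfected with full-length human PXR, RXR, PXRE-luciferase reporter and Renilla vectors, then treated 18 h with rifaximin (10 μM) plus compound (50 μM). Luciferase read-out normalised as RLU/Renilla RRU; p < 0.05 significance.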

[4] = molecular target: T1, Nuclear receptor subfamily 1 group I member 2; assay: Antagonist activity at full length human PXR transfected in human HepG2 cells assessed as reduction in rifaximin-induced receptor transactivation after 18 hrs by luciferase reporter assay; assay type: cell-based; conditions: for inhibition (INH): human, hepg2, 18 h
How it was run: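 Rifaximin-stimulated (10 μM) HepG2 transiently co-transfected with 75 ng pSG5-hPXRT1, 75 ng pSG5-RXR, 250 ng pGL3(henance)PXRE reporter and 100 ng pGL4.70-Renilla, then co-treated 18 h with compound at 10, 25 and 50 μM. Firefly luciferase RLU divided by Renilla RRU to normalise transfection efficiency; IC50 taken from concentration-response curve.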

[5] = molecular target: T1, Nuclear receptor subfamily 1 group I member 2; assay: Antagonist activity against PXR in human HepG2 cells assessed as inhibition of rifaximin-induced CYP3A4 gene expression at 25 uM after 18 hrs by quantitative real-time PCR analysis; assay type: cell-based; conditions: hepg2, 18 h
[6] = molecular target: T1, Nuclear receptor subfamily 1 group I member 2; assay: Activity at PXR in human HepG2 cells assessed as up regulation of rifaximin-induced PXR gene expression at 25 uM after 18 hrs by quantitative real-time PCR analysis; conditions: hepg2, 18 h
[7] = molecular target: T1, Nuclear receptor subfamily 1 group I member 2; assay: Transactivation of full length human PXR transfected in human HepG2 cells after 18 hrs by luciferase reporter assay relative to rifaximin; assay type: cell-based
How it was run: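 In HepG2 transfected with hPXR, RXR, PXRE-luciferase and Renilla plasmids, cells were exposed 18 h to compound at 10 μM, or at 10, 25 and 50 μM for EC50 determination, alongside rifaximin (10 μM) as reference agonist. Firefly signal normalised to Renilla.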

[8] = tested on: HepG2; assay: Up regulation of full length PXR expression in human HepG2 cells at 10 uM after 18 hrs by quantitative real-time PCR analysis; assay type: functional, cell-based
[9] = molecular target: T1, Nuclear receptor subfamily 1 group I member 2; assay: Transactivation of PXR in human HepG2 cells assessed as up regulation of CYP3A4 gene expression at 10 uM after 18 hrs by quantitative Real-time PCR analysis; assay type: cell-based; conditions: hepg2, 18 h
[10] = molecular target: T1, Nuclear receptor subfamily 1 group I member 2; assay: Antagonist activity at PXR (unknown origin)

## CC/C(=C(/CC)c1ccc(OCCCCO)cc1)c1ccc(OCCCCO)cc1
[1]
  Activity: Toxic

## CC/C(=C(/CC)c1ccc(OCCCCOC(C)=O)cc1)c1ccc(OCCCCOC(C)=O)cc1
[2]
  solubility: Insoluble

## CC/C(=C(/CC)c1ccc(OCCCO)cc1)c1ccc(OCCCO)cc1
[1]
  Activity: Toxic

## CC/C(=C(/CC)c1ccc(OCCOC(C)=O)cc1)c1ccc(OCCOC(C)=O)cc1
[3]
  inhibition (INH): Active

## CC/C(=C(/CC)c1ccc(O)cc1)c1ccc(O)cc1 [DIETHYLSTILBESTROL]
[3]
  inhibition (INH): Active
[4]
  IC50: 14.6 µM
  inhibition (INH): Dose-dependent effect
[5]
  inhibition (INH): Active
[6]
  Activity: Active

## CC/C(=C(/CC)c1ccc(OCCCCOS(=O)(=O)[O-])cc1)c1ccc(OCCCCOS(=O)(=O)[O-])cc1.[Na+].[Na+]
[3]
  inhibition (INH): Not Active

## CC/C(=C(/CC)c1ccc(OCCCOS(=O)(=O)[O-])cc1)c1ccc(OCCCOS(=O)(=O)[O-])cc1.[Na+].[Na+]
[3]
  inhibition (INH): Not Active

## CC/C(=C(/CC)c1ccc(OCCCOC(C)=O)cc1)c1ccc(OCCCOC(C)=O)cc1
[3]
  inhibition (INH): Active

## CC/C(=C(/CC)c1ccc(OC)cc1)c1ccc(OC)cc1
[7]
  EC50: 10.5 µM
[8]
  Activity: Active
[9]
  Activity: Active

## CC/C(=C(/CC)c1ccc(OCCOS(=O)(=O)[O-])cc1)c1ccc(OCCOS(=O)(=O)[O-])cc1.[Na+].[Na+]
[3]
  inhibition (INH): Not Active

## CC/C(=C(/CC)c1ccc(OS(=O)(=O)[O-])cc1)c1ccc(OS(=O)(=O)[O-])cc1.[Na+].[Na+]
[3]
  inhibition (INH): Not Active

## CC/C(=C(/CC)c1ccc(OCCO)cc1)c1ccc(OCCO)cc1
[3]
  inhibition (INH): Active
[4]
  IC50: 27.4 µM
  inhibition (INH): Dose-dependent effect
[5]
  inhibition (INH): Active
[6]
  Activity: Active

## Cc1cc(-c2onc(C)c2C(=O)Sc2ccccc2)no1
[10]
  IC50: 0.85 µM

## CO[C@H]1/C=C/O[C@@]2(C)Oc3c(C)c(O)c4c(O)c(c5c(nc6cc(C)ccn65)c4c3C2=O)NC(=O)/C(C)=C\C=C\[C@H](C)[C@H](O)[C@@H](C)[C@@H](O)[C@@H](C)[C@H](OC(C)=O)[C@@H]1C [RIFAXIMIN]
[7]
  EC50: 11.2 µM
[8]
  Activity: Active
